Results from ChEMBL document CHEMBL1122181 (J Med Chem, 1982).
Activity calls are given as the source filed them. The calls are words filed in the database; no cut-off is given here.

Legend:
Mus musculus [1] = experiment: Analgesic activity was determined by tail flick assay after subcutaneous administration in mice; Inactive; format: functional, organism-based
Mus musculus [2] = experiment: Analgesic activity was determined by writhing test after subcutaneous administration in mice; format: functional; details: sc
Summary of the method: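 Phenylquinone-induced writhing; compound given subcutaneously in distilled water. Potency derived by probit analysis, reported with 95% confidence limits.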

Mus musculus [3] = experiment: Analgesic activity was determined by tail flick assay after subcutaneous administration in mice; format: functional; details: sc
Summary of the method: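 Tail-flick method; compound given subcutaneously in normal saline. Potency derived by probit analysis, reported with 95% confidence limits.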

SMILES | ED50 (Mus musculus [1]) | ED50 (Mus musculus [2]) | ED50 (Mus musculus [3])
CN1CCC23c4c5ccc(OC(C)(C)C)c4O[C@H]2[C@@H](O)C=CC3C1C5 (some centres not stated) | inactive | 26.8 mg/kg | –
CN1CCC23CCCCC2C1Cc1ccc(OC(C)(C)C)cc13 (configuration not stated) | – | 5 mg/kg | 5.81 mg/kg
COc1ccc2c3c1O[C@H]1[C@@H](O)C=C[C@H]4[C@@H](C2)N(C)CC[C@@]341 [CODEINE] | – | 2.3 mg/kg | 39 mg/kg
CN1CC[C@]23CCCC[C@H]2[C@H]1Cc1ccc(O)cc13 [LEVORPHANOL] | – | 0.1 mg/kg | 1.3 mg/kg
CN1CC[C@]23c4c5ccc(O)c4O[C@H]2[C@@H](O)C=C[C@H]3[C@H]1C5 [MORPHINE] | – | 0.46 mg/kg | 4.06 mg/kg
COc1ccc2c(c1)C13CCCCC1C(C2)N(C)CC3 (stereo not drawn) [RACEMETHORPHAN] | – | 0.64 mg/kg | 6.78 mg/kg
